Published values gathered from unrelated publications.
Protocols differ between the studies behind these lines.
Target: Focal adhesion kinase 1 (PTK2, Homo sapiens, UniProt Q05397)

| Structure (SMILES) | observed | action | method | concentration | endpoint | value |
| --- | --- | --- | --- | --- | --- | --- |
| CSc1cccnc1N1CCN(Cc2nc3ccccc3[nH]2)CC1 | cell-free assay | – | competition with immobilised ligand | 1 µM | remaining binding | 100% |
| F[C@@H]1CCN(c2nccc(-c3cnn4ncccc34)n2)C1 | cell-free assay | – | – | 1 µM | remaining signal | 100% |
| C[C@H](c1ccnc(Nc2nc3ccc(-c4cc(N(C)C)ncn4)cc3[nH]2)c1)N1CCN(C(=O)CC(F)(F)F)CC1 | cell-free assay | – | competition with immobilised ligand | 0.1 µM | remaining binding | 100% |
| CC(C)(O)[C@H]1CC[C@H](Nc2ccc3ncc(-c4cccc(C(F)(F)F)c4)n3n2)CC1 | enzyme activity | inhibitor | – | 1 µM | remaining activity | 83.5% |
| CCOC(=O)c1cc2cc(-c3cc(C(=O)NCc4ccc(C(=O)O)cc4)nn3C)ccc2[nH]1 | cell-free assay | – | competition with immobilised ligand | 0.1 µM | remaining binding | 94% |
| O=C(Nc1cnn(-c2csc(C(=O)NC3COC3)c2)c1)Nc1ccccc1Cl | enzyme activity | inhibitor | – | 5 µM | remaining activity | 95.7% |
| CC1=C(C#N)C(c2ccc3c(c2)c(NC(=O)c2ccccc2C)nn3C)C(C#N)=C(C)N1 | cell-free assay | – | competition with immobilised ligand | 1 µM | remaining binding | 94% |
| CNC(=O)c1cc(Oc2ccc(NC(=O)Nc3ccc(Cl)c(C(F)(F)F)c3)cc2)ccn1 | cell-free assay | – | – | 0.5 µM | remaining signal | 102% |
| CC(=O)Nc1c(C(C)=O)c(=O)n(C)c2nc(-c3ccc(Cl)cc3Cl)c(-c3ccc(Cl)cc3)cc12 | cell-free assay | – | competition with immobilised ligand | 1 µM | remaining binding | 100% |
| Cc1cnc(NC2CCOCC2)nc1-n1cnc(C(=O)NC(CN)c2cc(F)cc(Cl)c2)c1 (centres unmarked) | enzyme activity | inhibitor | radiometric | 1 µM | remaining activity | 102% |
| Cc1ccc(C(=O)NCc2ccsc2)cc1C#Cc1cn(C(C)C)c2ncnc(N)c12 | enzyme activity | inhibitor | – | 1 µM | activity vs control | 79% |
| Cc1ccc(Nc2nccc(N(C)c3ccc4c(C)n(C)nc4c3)n2)cc1S(N)(=O)=O | enzyme activity | inhibitor | – | 10 µM | inhibition | 73% |
| Cc1sc(C(=O)NC2COC2)cc1-n1cc(NC(=O)Nc2c(F)cccc2Cl)cn1 | enzyme activity | inhibitor | – | 10 µM | remaining activity | 104% |
| COc1cc(Cl)c(C(=O)N[C@@H](CN[C@H]2CC[C@@H](N)CC2)Cc2ccc(C#N)cc2)cc1-c1ccc(CN[C@H](C)c2ccc(C)cc2)o1 | enzyme activity | inhibitor | – | 1 µM | remaining activity | 100% |
| O=C1Nc2ccc(Cl)cc2C1=Cc1cc(Cl)c(O)c(Cl)c1 | cell-free assay | – | – | 0.5 µM | remaining signal | 91.5% |
| N#CC1(c2ccccn2)CCN(Cc2cc(C(=O)N3CCCC3)c(=O)n3ccccc23)CC1 | cell-free assay | – | competition with immobilised ligand | 1 µM | remaining binding | 89% |
| COc1cc(-c2cc(-c3ccc(N4CCNCC4)cc3)cnc2C)cc(OC)c1OC | enzyme activity | inhibitor | – | 0.1 µM | inhibition | 26% |
| CC(C)(C)c1nc(-c2cccc(NS(=O)(=O)c3c(F)cccc3F)c2F)c(-c2ccnc(N)n2)s1 | enzyme activity | inhibitor | radiometric | 1 µM | remaining activity | 89% |
| COc1cc2ncnc(Nc3ccc(Oc4ccccc4)c(C)c3C)c2cc1OC | enzyme activity | inhibitor | – | 1 µM | inhibition | -1% |
| Cc1ccc(NC(=O)c2ccc(CN3CCN(C)CC3)cc2)cc1Nc1nccc(-c2cncc(-c3oncc3C)c2)n1 | enzyme activity | inhibitor | – | 0.5 µM | remaining activity | ≤ 50% |
| Cc1nc(C2CCN(C(=O)c3ccc(OC(F)(F)F)cc3N)CC2)c2ncc(N3CCN(C)CC3)cc2n1 | cell-free assay | – | competition with immobilised ligand | 1 µM | remaining binding | 91% |
| CS(=O)(=O)Nc1cccc(-c2csc(NC(=O)CSc3nc4nccnc4c(=O)n3CCc3ccccc3)n2)c1 | enzyme activity | inhibitor | – | 10 µM | inhibition | 2% |
| Cc1ccc(NC(=O)c2ccc(C)c(C(F)(F)F)c2)cc1C#Cc1nn(C2CCC(O)CC2)c2ncnc(N)c12 (centres unmarked) | cell-free assay | – | – | 10 µM | remaining signal | 45% |
| COCCOc1nc(-c2ccc(Cl)nc2)nc2c1CN(C(=O)c1ncn3ccccc13)CC2 | cell-free assay | – | competition with immobilised ligand | 0.1 µM | remaining binding | 99% |
| Cc1ccc(C(=O)Nc2ccc(CN3CCN(C)CC3)c(C(F)(F)F)c2)cc1C#Cc1cnc2cccnn12 | enzyme activity | inhibitor | – | 23.5 nM | remaining activity | 100% |
| O=C1NC(=O)c2cc(Nc3ccc(F)cc3)c(Nc3ccc(F)cc3)cc21 | cell-free assay | – | – | 0.5 µM | remaining signal | 96% |
| CN(c1nccc(-c2cnn3ncccc23)n1)C1CC1 | cell-free assay | – | – | 1 µM | remaining signal | 100% |
| Cc1[nH]c(/C=C2\C(=O)Nc3ccc(F)cc32)c(C)c1C(=O)N[C@H]1CCN(C(=O)N(C)C)C1 | enzyme activity | inhibitor | – | 0.1 µM | remaining activity | 88% |
| CC/C(=N\NC(=O)NCc1cccc(O)c1)c1ccc(O)c(C)c1O | enzyme activity | inhibitor | – | 0.1 µM | inhibition | -3.8% |
